Reference: ChEMBL document CHEMBL1151683, “Design, synthesis and antitumor evaluation of novel thalidomide dithiocarbamate and dithioate analogs against Ehrlich ascites carcinoma-induced solid tumor in Swiss albino mice” (Bioorg Med Chem, 2008)

Key:
Ehrlich [1] = assay: Cytotoxicity against mouse Ehrlich ascites carcinoma cells assessed as cell death at 10 uL after 24 hrs by trypan blue exclusion assay
Ehrlich [2] = assay: Cytotoxicity against mouse Ehrlich ascites carcinoma cells assessed as viable cells at 20 uL after 24 hrs by trypan blue exclusion assay; assay type: functional
How it was run: (§1)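 EAC cells maintained by i.p. passage in female Swiss albino mice. Cells aspirated from peritoneum, washed in HBSS and centrifuged at 1500 rpm for 15 min; 0.2 mL of diluted suspension plated. Compounds from 10 mmol stock in DMSO/H₂O (0.7:0.3) were added in triplicate and incubated 24 h at 37 °C, 5% CO₂. Viability by trypan blue exclusion; cytotoxicity calculated against control EAC cells.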

Ehrlich [3] = assay: Cytotoxicity against mouse Ehrlich ascites carcinoma cells assessed as viable cells at 30 uL after 24 hrs by trypan blue exclusion assay; assay type: functional
How it was run: as §1

Mus musculus [4] = assay: Increase in catalase activity per milligram of tissue in mouse Ehrlich ascites carcinoma cells implanted in Swiss albino mouse treated after 7 days post-tumor implantation at 1.25 mM/kg, sc for 5 days; assay type: functional
How it was run: (§2)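 Livers from tumour-bearing mice were excised and rinsed in ice-cold saline, then in cold 0.15 mol/L Tris–HCl pH 7.4. They were blotted dry, weighed and homogenised at 10% w/v. Lipid peroxidation was expressed as nmol MDA/g tissue, catalase as kU/mg tissue and SOD as U/g tissue.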

Mus musculus [5] = assay: Decrease in lipid peroxidation in mouse Ehrlich ascites carcinoma cells implanted in Swiss albino mouse assessed as malondialdehyde per gram of tissue treated after 7 days post-tumor implantation at 1.25 mM/kg, sc for 5 days; assay type: functional
How it was run: as §2

Mus musculus [6] = assay: Toxicity in Swiss albino mouse bearing mouse Ehrlich ascites carcinoma cells assessed as hepatocyte necrosis treated after 7 days post-tumor implantation at 1.25 mM/kg, sc for 5 days by histopathological analysis; assay type: organism-based; conditions: in vivo, 1250 µM
How it was run: (§3)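 Liver specimens from the treated tumour-bearing mice were paraffin-embedded and cut as 5 µm sections. Sections were H&E-stained and graded for severity of hepatocyte degeneration and necrosis, with 0 meaning no degeneration or necrosis.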

Mus musculus [7] = assay: Increase in SOD activity per gram of tissue in mouse Ehrlich ascites carcinoma cells implanted in Swiss albino mouse treated after 7 days post-tumor implantation at 1.25 mM/kg, sc for 5 days; assay type: functional
How it was run: as §2

Ehrlich [8] = assay: Antitumor activity against mouse Ehrlich ascites carcinoma cells implanted in Swiss albino mouse assessed as tumor necrosis treated after 7 days post-tumor implantation at 1.25 mM/kg, sc for 5 days by histopathological analysis relative to control; assay type: functional
How it was run: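 Necrosis scored on H&E-stained 5 µm paraffin sections of excised solid tumour. Severity and percentage necrosis were graded, and an H score was calculated.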

Mus musculus [9] = assay: Toxicity in Swiss albino mouse bearing mouse Ehrlich ascites carcinoma cells assessed as hepatocyte degeneration treated after 7 days post-tumor implantation at 1.25 mM/kg, sc for 5 days by histopathological analysis; assay type: organism-based; conditions: in vivo, 1250 µM
How it was run: as §3

Ehrlich [10] = assay: Induction of apoptosis in mouse Ehrlich ascites carcinoma cells implanted in Swiss albino mouse assessed as increase in Fas-L expression treated after 7 days post-tumor implantation at 1.25 mM/kg, sc for 5 days by immunohistochemical analysis; assay type: functional
How it was run: (§4)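 Solid tumours from EAC-bearing female Swiss albino mice; formalin-fixed, paraffin-embedded 5 µm sections. Microwave antigen retrieval (20 min, 10 mmol citrate, pH 6.0) after peroxidase block; primary antibody overnight at room temperature, labelled streptavidin–biotin HRP detection, DAB chromogen, Mayer's hematoxylin counterstain. Immunoreactivity scored blind by light microscopy as intensity, % positive cells and H score.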

Ehrlich [11] = assay: Antitumor activity against mouse Ehrlich ascites carcinoma cells implanted in Swiss albino mouse treated after 7 days post-tumor implantation at 1.25 mM/kg, sc for 5 days relative to control; assay type: functional
How it was run: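 Female Swiss albino mice (n = 8 per group) received 0.2 mL EAC cells (2 × 10⁶ cells/mL) s.c. between the thighs of the lower limb. From day 7, compounds were given at 1.25 mM/kg s.c. daily for 5 consecutive days. […] control group received DMSO/H₂O. Mice were sacrificed and tumour volume change assessed on day 12 post-implantation.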

Ehrlich [12] = assay: Antitumor activity against mouse Ehrlich ascites carcinoma cells implanted in Swiss albino mouse assessed as tumor apoptotic index treated after 7 days post-tumor implantation at 1.25 mM/kg, sc for 5 days by histopathological analysis; assay type: functional
How it was run: (§5)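 H&E-stained 5 µm paraffin sections of solid tumour. Mitotic cells counted in 10 random fields (at least 1000 tumour cells) at 400×. Apoptotic bodies counted in 10 random fields at the same magnification. MI and AI given as percentage of total intact tumour cells.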

Ehrlich [13] = assay: Antitumor activity against mouse Ehrlich ascites carcinoma cells implanted in Swiss albino mouse assessed as tumor mitotic index treated after 7 days post-tumor implantation at 1.25 mM/kg, sc for 5 days by histopathological analysis; assay type: functional
How it was run: as §5

Mus musculus [14] = assay: Toxicity in Swiss albino mouse bearing mouse Ehrlich ascites carcinoma cells assessed as focal degeneration of hepatocytes treated after 7 days post-tumor implantation at 1.25 mM/kg, sc for 5 days by histopathological analysis; assay type: organism-based; conditions: in vivo
How it was run: as §3

Mus musculus [15] = assay: Toxicity in Swiss albino mouse bearing mouse Ehrlich ascites carcinoma cells assessed as multifocal degeneration of hepatocytes treated after 7 days post-tumor implantation at 1.25 mM/kg, sc for 5 days by histopathological analysis; assay type: organism-based; conditions: in vivo, 1250 µM
How it was run: as §3

Ehrlich [16] = assay: Antiproliferative activity against mouse Ehrlich ascites carcinoma cells implanted in Swiss albino mouse assessed as inhibition of Ki67 protein expression treated after 7 days post-tumor implantation at 1.25 mM/kg, sc for 5 days by immunohistochemical analysis; assay type: functional; parameters: scale not given: the % may be the effect or the level left
How it was run: as §4

Ehrlich [17] = assay: Antiangiogenic activity against mouse Ehrlich ascites carcinoma cells implanted in Swiss albino mouse assessed as inhibition of VEGF expression treated after 7 days post-tumor implantation at 1.25 mM/kg, sc for 5 days by immunohistochemical analysis; assay type: functional; parameters: scale not given: the % may be the effect or the level left
How it was run: as §4

Mus musculus [18] = assay: Toxicity in Swiss albino mouse bearing mouse Ehrlich ascites carcinoma cells assessed as focal necrosis of hepatocytes treated after 7 days post-tumor implantation at 1.25 mM/kg, sc for 5 days by histopathological analysis; assay type: organism-based; conditions: in vivo, 1250 µM
How it was run: as §3

Compound	Activity (Ehrlich [1]) [%]	Activity (Ehrlich [2]) [%]	Activity (Ehrlich [3]) [%]	Activity (Mus musculus [4]) [kU]	Activity (Mus musculus [5]) [nmol]	Activity (Mus musculus [6])	Activity (Mus musculus [7]) [U]	Activity (Ehrlich [8]) [%]	Activity (Mus musculus [9])	Activity (Ehrlich [10]) [%]	inhibition (INH) (Ehrlich [11]) [%]	Activity (Ehrlich [12])	Activity (Ehrlich [13])	Activity (Mus musculus [14])	Activity (Mus musculus [15])	Activity (Ehrlich [16]) [%]	Activity (Ehrlich [17]) [%]	Activity (Mus musculus [18])
O=C1CCC(N2C(=O)c3ccccc3C2=O)C(=O)N1CSC(=S)NCc1ccccc1 (stereo not drawn)	56.7	59	61.3	–	–	–	–	–	–	–	–	–	–	–	–	–	–	–
CCCNC(=S)SCN1C(=O)CCC(N2C(=O)c3ccccc3C2=O)C1=O (stereo not drawn)	10.6	75.5	88.6	–	–	–	–	–	–	–	–	–	–	–	–	–	–	–
O=C1CCC(N2C(=O)c3ccccc3C2=O)C(=O)N1CSC(=S)N(CCO)CCO (stereo not drawn)	20.6	30.6	87.8	–	–	–	–	–	–	–	–	–	–	–	–	–	–	–
CSCN1C(=O)CCC(N2C(=O)c3ccccc3C2=O)C1=O (stereo not drawn)	62.5	71.5	82.8	6.7	289.6	Non-toxic	139.8	49	Non-toxic	45	90.6	0.002	0.004	–	–	–	–	–
O=C1CCC(N2C(=O)c3ccccc3C2=O)C(=O)N1CSC(=S)NCCc1ccccc1 (stereo not drawn)	45	47.3	52	–	–	–	–	–	–	–	–	–	–	–	–	–	–	–
O=C1CCC(N2C(=O)c3ccccc3C2=O)C(=O)N1CSC(=S)NCCN1CCNCC1 (stereo not drawn)	45.5	60.6	68.8	–	–	–	–	–	–	–	–	–	–	–	–	–	–	–
O=C1CCC(N2C(=O)c3ccccc3C2=O)C(=O)N1CSC(=S)NCCN1CCOCC1 (stereo not drawn)	20.6	75.7	94.7	–	–	–	–	–	–	–	–	–	–	–	–	–	–	–
CNC(=S)SCN1C(=O)CCC(N2C(=O)c3ccccc3C2=O)C1=O (stereo not drawn)	76.5	80	85.7	–	–	–	–	–	–	–	–	–	–	–	–	–	–	–
CCN(CC)C(=S)SCN1C(=O)CCC(N2C(=O)c3ccccc3C2=O)C1=O (stereo not drawn)	10.2	20.7	90.6	–	–	–	–	–	–	–	–	–	–	–	–	–	–	–
O=C1CCC(N2C(=O)c3ccccc3C2=O)C(=O)N1CSC(=S)NN1CCOCC1 (stereo not drawn)	30.5	70.6	91.3	–	–	–	–	–	–	–	–	–	–	–	–	–	–	–
CN1CCN(NC(=S)SCN2C(=O)CCC(N3C(=O)c4ccccc4C3=O)C2=O)CC1 (stereo not drawn)	80.4	80.7	100	8.2	248.4	Non-toxic	162.2	61	–	60	98.9	0.005	0.002	Active	–	–	–	–
O=C1CCC(N2C(=O)c3ccccc3C2=O)C(=O)N1CSC(=S)N1CCOCC1 (stereo not drawn)	80	80.5	89.7	–	–	–	–	–	–	–	–	–	–	–	–	–	–	–
O=C1CCC(N2C(=O)c3ccccc3C2=O)C(=O)N1CSC(=S)NC1CCCCC1 (stereo not drawn)	20.6	60.8	95.2	6.4	257.8	Non-toxic	128.6	41	–	44	92.7	0.002	0.005	Active	–	–	–	–
O=C1CCC(N2C(=O)c3ccccc3C2=O)C(=O)N1CSC(=S)NCCN1CCCCC1 (stereo not drawn)	80.5	80.8	100	7.2	247.6	Non-toxic	145.8	100	–	55	99.6	0.004	0.004	–	Active	–	–	–
O=C1CCC(N2C(=O)c3ccccc3C2=O)C(=O)N1CSC(=S)NNc1ccccc1 (stereo not drawn)	80	81.6	92	–	–	–	–	–	–	–	–	–	–	–	–	–	–	–
O=C1CCC(N2C(=O)c3ccccc3C2=O)C(=O)N1CSC(=S)N1CCCCC1 (stereo not drawn)	10.3	80.4	95.3	7.2	276.2	Non-toxic	152.4	50	–	120	95.9	0.002	0.004	Active	–	–	–	–
O=C1CCC(N2C(=O)c3ccccc3C2=O)C(=O)N1 (racemic) [THALIDOMIDE]	20.5	20.5	56.4	5.8	330.2	–	108.4	44	–	66	80.6	0.003	0.006	Active	–	7.4	8	Active
